Results taken from ChEMBL document CHEMBL4304771, “Design, synthesis and biological activity of N-(2-phenoxy)ethyl imidazo[1,2-a]pyridine-3-carboxamides as new antitubercular agents” (Eur J Med Chem, 2019).
In brackets after ≈: the same amount, converted by molar mass.

How the values were obtained:
[1] = test system: Mycobacterium tuberculosis; assay: Antitubercular activity against Mycobacterium tuberculosis H37Rv ATCC 27294 assessed as parasite growth inhibition measured after 7 days incubation by microplate alamar blue assay; type: functional; conditions: H37Rv ATCC 27294, 168 h
Outline: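 Strains grown to late log phase in 7H9 with 0.2% glycerol, 0.05% Tween 80 and 10% ADC. Cells washed, resuspended in PBS, filtered (8 µm) and frozen at -80 °C. Two-fold compound dilutions, 2 × 10⁵ CFU per well, 37 °C for 7 days. Tween 80 and Alamar blue then added for 16-24 h; fluorescence read at ex 530/em 590 nm. MIC = lowest concentration giving ≥90% fluorescence reduction versus mean of bacterium-only controls.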

[2] = Half-life in human hepatocytes; type: ADME, cell-based, Hepatocyte
[3] = Cmax in ICR mouse at 50 mg/kg, po administered as single dose measured for 24 hrs by HPLC analysis; type: ADME, organism-based; parameters: dose 50 mg/kg, route oral; conditions: in vivo
Outline: (§1)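 Female SPF ICR mice (18–22 g), fasted overnight, 3 per group, got a single oral 50 mg/kg dose as a suspension in 0.5% CMC. Jugular blood was drawn at 0.25, 0.5, 1, 2, 4, 6, 8 and 24 h, and serum was stored at −20 °C. Proteins were precipitated with acetonitrile, and extracts were dried, redissolved in acetonitrile and run by HPLC. Parameters came directly from the concentration–time data.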

[4] = AUC (0 to infinity) in ICR mouse at 50 mg/kg, po administered as single dose measured for 24 hrs by HPLC analysis; type: ADME, organism-based; parameters: dose 50 mg/kg, route oral, time infinity; conditions: in vivo; outline: as §1
[5] = Acute toxicity in ICR mouse assessed as animal survival at 500 mg/kg, po administered as single dose measured for 7 days; type: organism-based; conditions: in vivo
Outline: (§2)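 Female ICR mice, 18-22 g, five per group, randomly assigned, fasted overnight. Single oral dose of 500 mg/kg suspended in 5% CMC; controls got 5% CMC alone (0.5 mL). Watched continuously for 4 h, then hourly to 24 h, then every 8 h for 7 days for deaths or changes. Read-out was survivors/total.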

[6] = Tmax in ICR mouse at 50 mg/kg, po administered as single dose measured for 24 hrs by HPLC analysis; type: ADME, organism-based; conditions: in vivo; outline: as §1
[7] = Half-life in ICR mouse at 50 mg/kg, po administered as single dose measured for 24 hrs by HPLC analysis; type: ADME, organism-based; conditions: in vivo; outline: as §1
[8] = Mean residence time in ICR mouse at 50 mg/kg, po administered as single dose measured for 24 hrs by HPLC analysis; type: ADME, organism-based; conditions: in vivo; outline: as §1
[9] = Acute toxicity in ICR mouse assessed as decrease in animal survival at 500 mg/kg, po administered as single dose measured for 7 days; type: organism-based; conditions: in vivo, 168 h; outline: as §2

Cc1ccn2c(C(=O)NCCOc3ccc(Br)cc3)c(C)nc2c1
MIC [1]: 0.463 µg/mL (≈ 1.19 µM)

Cc1ccc2nc(C)c(C(=O)NCCOc3ccc(Br)cc3)n2c1
MIC [1]: 0.031 to 0.125 µg/mL (≈ 0.0798 to 0.322 µM)
half-life [2]: 6.5 min

CCc1nc2ccc(Br)cn2c1C(=O)NCCOc1ccc(N2CCC(C(F)(F)F)CC2)cc1
Cmax [3]: 5080 ng/mL
AUC(0-inf) [4]: 7120 ng·h/mL
survival at 168 h [5]: 100%
MIC [1]: 0.0625 µg/mL (≈ 0.116 µM)
Tmax [6]: 45 min
half-life [7]: 283 min
MRT [8]: 113 min

CCc1nc2ccc(F)cn2c1C(=O)NCCOc1ccc(Br)cc1
MIC [1]: 0.202 µg/mL (≈ 0.497 µM)

Cc1ccc2nc(C3CC3)c(C(=O)NCCOc3ccc(Br)cc3)n2c1
MIC [1]: 0.052 µg/mL (≈ 0.126 µM)

CCc1nc2ccc(Cl)cn2c1C(=O)NCCOc1ccc(Br)cc1
MIC [1]: 0.023 µg/mL (≈ 0.0544 µM)
half-life [2]: 35.2 min

COc1ccc(OCCNC(=O)c2c(C3CC3)nc3ccc(C)cn23)cc1
MIC [1]: 0.027 µg/mL (≈ 0.0739 µM)
half-life [2]: 7.8 min

CCc1nc2ccc(Cl)cn2c1C(=O)NCCOc1ccc(OC)cc1
MIC [1]: 0.056 µg/mL (≈ 0.15 µM)

O=C(NCCOc1ccc(Br)cc1)c1c(C2CC2)nc2ccc(Cl)cn12
MIC [1]: 0.098 µg/mL (≈ 0.225 µM)

CCc1nc2ccc(Cl)cn2c1C(=O)NCCOc1ccc(Cl)cc1
MIC [1]: 0.029 µg/mL (≈ 0.0767 µM)
half-life [2]: 12.9 min

CCc1nc2ccc(C)cn2c1C(=O)NCCOc1ccc(N2CCN(C)CC2)cc1
MIC [1]: 4 µg/mL (≈ 9.49 µM)

CCCc1nc2ccc(Cl)cn2c1C(=O)NCCOc1ccc(Br)cc1
MIC [1]: 0.054 µg/mL (≈ 0.124 µM)

CCc1nc2ccc(Cl)cn2c1C(=O)NCCOc1ccncc1
MIC [1]: > 32 µg/mL

COc1ccc2nc(C)c(C(=O)NCCOc3ccc(N4CCC(C(F)(F)F)CC4)cc3)n2c1
Cmax [3]: 638 ng/mL
AUC(0-inf) [4]: 754 ng·h/mL
survival at 168 h [5]: 100%
MIC [1]: 0.0625 µg/mL (≈ 0.131 µM)
Tmax [6]: 19.8 min
half-life [7]: 55 min
MRT [8]: 64.2 min

CCCc1nc2ccc(F)cn2c1C(=O)NCCOc1ccc(Br)cc1
MIC [1]: 2.68 µg/mL (≈ 6.38 µM)

Cc1nc2c(Cl)cccn2c1C(=O)NCCOc1ccc(Br)cc1
MIC [1]: 0.505 µg/mL (≈ 1.24 µM)

CCc1nc2c(Cl)cccn2c1C(=O)NCCOc1ccc(Br)cc1
MIC [1]: 17.5 µg/mL (≈ 41.4 µM)

O=C(NCCOc1ccc(Cl)cc1)c1c(C2CC2)nc2cc(Cl)ccn12
MIC [1]: 32 µg/mL (≈ 82 µM)

CCc1nc2ccc(Br)cn2c1C(=O)NCCOc1ccc(N2CC3CCCCC3C2)cc1 (configuration not stated)
Activity [9]: Toxic
MIC [1]: 0.0625 µg/mL (≈ 0.122 µM)

O=C(NCCOc1ccc(Br)cc1)c1c(C2CC2)nc2ccc(F)cn12
MIC [1]: 0.928 µg/mL (≈ 2.22 µM)

Cc1nc2ccc(F)cn2c1C(=O)NCCOc1ccc(Cl)cc1
MIC [1]: 3.84 µg/mL (≈ 11 µM)

O=C(NCCOc1ccc(Br)cc1)c1c(C2CC2)nc2cc(Cl)ccn12
MIC [1]: 32 µg/mL (≈ 73.6 µM)

CCCc1nc2ccc(C)cn2c1C(=O)NCCOc1ccc(Br)cc1
MIC [1]: 0.415 µg/mL (≈ 0.997 µM)

CCc1nc2ccc(Br)cn2c1C(=O)NCCOc1ccc(N2CCN(C)CC2)cc1
MIC [1]: 1 µg/mL (≈ 2.06 µM)

Cc1nc2c(C)cccn2c1C(=O)NCCOc1ccc(Br)cc1
MIC [1]: 13.9 µg/mL (≈ 35.9 µM)

CCc1nc2cc(Cl)ccn2c1C(=O)NCCOc1ccc(Cl)cc1
MIC [1]: 5.86 µg/mL (≈ 15.5 µM)

CCc1nc2ccc(Br)cn2c1C(=O)NCCOc1ccc(N2CCCCC2)cc1
Cmax [3]: 983 ng/mL
AUC(0-inf) [4]: 818 ng·h/mL
survival at 168 h [5]: 100%
MIC [1]: 0.0625 µg/mL (≈ 0.133 µM)
Tmax [6]: 15 min
half-life [7]: 251 min
MRT [8]: 169 min

Cc1nc2ccc(F)cn2c1C(=O)NCCOc1ccc(Br)cc1
MIC [1]: 1.21 µg/mL (≈ 3.08 µM)

CCc1nc2ccc(C)cn2c1C(=O)NCCOc1ccc(OC)cc1
MIC [1]: 0.023 µg/mL (≈ 0.0651 µM)
half-life [2]: 19.5 min

Cc1ccn2c(C(=O)NCCOc3ccc(Br)cc3)c(C3CC3)nc2c1
MIC [1]: 5 µg/mL (≈ 12.1 µM)

Cc1ccc2nc(C)c(C(=O)NCCOc3ccncc3)n2c1
MIC [1]: > 32 µg/mL

CCc1nc2cc(Cl)ccn2c1C(=O)NCCOc1ccc(Br)cc1
MIC [1]: 6.35 µg/mL (≈ 15 µM)

CCCc1nc2ccc(C)cn2c1C(=O)NCCOc1ccc(Cl)cc1
MIC [1]: 0.631 µg/mL (≈ 1.7 µM)

COc1ccc2nc(C)c(C(=O)NCCOc3ccc(N4CCN(C)CC4)cc3)n2c1
MIC [1]: 0.5 µg/mL (≈ 1.18 µM)

CCc1nc2ccc(Cl)cn2c1C(=O)NCCOc1ccc(N(C)C)cc1
Cmax [3]: 2120 ng/mL
AUC(0-inf) [4]: 3340 ng·h/mL
survival at 168 h [5]: 100%
MIC [1]: 0.0625 µg/mL (≈ 0.162 µM)
Tmax [6]: 15 min
half-life [7]: 162 min
MRT [8]: 98.4 min

CCc1nc2ccc(Cl)cn2c1C(=O)NCCOc1ccc(N2CCN(c3ccc(F)cc3)CC2)cc1
Cmax [3]: 3330 ng/mL
AUC(0-inf) [4]: 11100 ng·h/mL
survival at 168 h [5]: 100%
MIC [1]: 0.0625 µg/mL (≈ 0.12 µM)
Tmax [6]: 80 min
half-life [7]: 265 min
MRT [8]: 214 min

COc1ccc2nc(C)c(C(=O)NCCOc3ccc(N4CC5CCCCC5C4)cc3)n2c1 (configuration not stated)
Activity [9]: Toxic
MIC [1]: 0.0625 µg/mL (≈ 0.139 µM)

Cc1nc2cc(Cl)ccn2c1C(=O)NCCOc1ccc(Br)cc1
MIC [1]: 2.68 µg/mL (≈ 6.56 µM)

Cc1nc2cccc(Cl)n2c1C(=O)NCCOc1ccc(Br)cc1
MIC [1]: 2.52 µg/mL (≈ 6.18 µM)

CCc1nc2ccc(Br)cn2c1C(=O)NCCOc1ccc(Br)cc1
MIC [1]: 0.025 µg/mL (≈ 0.0535 µM)
half-life [2]: 15.8 min

CCc1nc2ccc(C)cn2c1C(=O)NCCOc1ccc(N2CC3CCCCC3C2)cc1 (configuration not stated)
survival at 168 h [5]: 0%
MIC [1]: 0.0625 µg/mL (≈ 0.14 µM)

CCc1nc2ccc(C)cn2c1C(=O)NCCOc1ccc(Br)cc1
MIC [1]: 0.275 µg/mL (≈ 0.684 µM)

CCCc1nc2ccc(F)cn2c1C(=O)NCCOc1ccc(Cl)cc1
MIC [1]: 1.14 µg/mL (≈ 3.04 µM)

Cc1nc2ccc([N+](=O)[O-])cn2c1C(=O)NCCOc1ccc(Br)cc1
MIC [1]: 1.28 µg/mL (≈ 3.05 µM)

COc1ccc2nc(C)c(C(=O)NCCOc3ccc(Br)cc3)n2c1
MIC [1]: 0.028 µg/mL (≈ 0.0693 µM)
half-life [2]: 54.2 min

Cc1nc2ccc(Br)cn2c1C(=O)NCCOc1ccc(Br)cc1
MIC [1]: 0.358 µg/mL (≈ 0.79 µM)

Cc1nc2ccc(Cl)cn2c1C(=O)NCCOc1ccc(Br)cc1
MIC [1]: 0.488 µg/mL (≈ 1.19 µM)

CCCc1nc2ccc(Cl)cn2c1C(=O)NCCOc1ccc(Cl)cc1
MIC [1]: 0.631 µg/mL (≈ 1.61 µM)

NNC(=O)c1ccncc1 [ISONIAZID]
MIC [1]: 0.049 µg/mL (≈ 0.357 µM)

O=c1nc(N2CCN(CC3CCCCC3)CC2)sc2c([N+](=O)[O-])cc(C(F)(F)F)cc12 [MACOZINONE]
MIC [1]: 0.0625 µg/mL (≈ 0.137 µM)

CO[C@H]1/C=C/O[C@@]2(C)Oc3c(C)c(O)c4c(O)c(c(/C=N/N5CCN(C)CC5)c(O)c4c3C2=O)NC(=O)/C(C)=C\C=C\[C@H](C)[C@H](O)[C@@H](C)[C@@H](O)[C@@H](C)[C@H](OC(C)=O)[C@@H]1C [RIFAMPIN]
MIC [1]: 0.05 µg/mL (≈ 0.0608 µM)

CCc1nc2ccc(Cl)cn2c1C(=O)NCc1ccc(N2CCC(c3ccc(OC(F)(F)F)cc3)CC2)cc1 [TELACEBEC]
MIC [1]: 0.0625 µg/mL (≈ 0.112 µM)
